Source: ChEMBL document CHEMBL3351242, “Tetrahydroxanthene-1,3(2H)-dione derivatives from Uvaria valderramensis” (2014)
Values after ≈ are worked out from the molar mass of the structure shown. Active and inactive are the calls of the source. The calls are words filed in the database; no cut-off is given here.

Key:
Format in all cases: functional
[1] = system: Mycobacterium tuberculosis; test: Antitubercular activity against Mycobacterium tuberculosis H37Rv by MABA assay
Summary of the method: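 Microplate Alamar Blue assay on the H37Rv strain, with rifampin, isoniazid and streptomycin as positive drug controls; values reported as MIC in μg/mL.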

HUVEC = test: Cytotoxicity against HUVEC; settings: Homo sapiens
Summary of the method: (§1)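 Growth inhibition measured colorimetrically with CellTiter-Blue and MTT read-outs, with imatinib as reference drug; values reported as GI50 in μg/mL.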

K562 = test: Cytotoxicity against human K562 cells; summary of the method: as §1
HeLa = test: Cytotoxicity against human HeLa cells; summary of the method: as §1

Row | Structure (SMILES) | MIC [1] | GI50 (HUVEC) [µg/mL] | GI50 (K562) [µg/mL] | CC50 (HeLa) [µg/mL]
1 | COc1ccc2c(c1)C[C@]1(OC)C(=O)/C(=C(O)/C=C/c3ccccc3)C(=O)C[C@@]1(OC)O2 | 10 µg/mL (≈ 22.9 µM) | – | – | –
2 | CC(=O)O[C@@H]1C(=O)C=COC=C1COC(=O)c1ccccc1 | 32 µg/mL (≈ 106 µM) | 5.4 (≈ 17.9 µM) | 1.4 (≈ 4.63 µM) | –
3 | COc1ccc2c(c1)C[C@]1(O)C(=O)/C(=C(O)/C=C/c3ccccc3)C(=O)C[C@@]1(OC)O2 (relative stereo) | inactive | – | – | –
4 | COc1ccc(C[C@H]2c3cc(O)c(OC)cc3CCN2C)cc1O [(S)-RETICULINE] | 32 µg/mL (≈ 97.1 µM) | – | – | –
5 | COc1cccc2c1C(=O)c1c(O)c3c(c(O)c1C2=O)C[C@@](O)(C(=O)CO)C[C@@H]3O[C@H]1C[C@H](N)[C@H](O)[C@H](C)O1 [DOXORUBICIN] | – | 0.1 (≈ 0.184 µM) | 1 (≈ 1.84 µM) | 2 (≈ 3.68 µM)
6 | Cc1ccc(NC(=O)c2ccc(CN3CCN(C)CC3)cc2)cc1Nc1nccc(-c2cccnc2)n1 [IMATINIB] | – | > 10 | 0.1 (≈ 0.203 µM) | > 10
7 | NNC(=O)c1ccncc1 [ISONIAZID] | 0.63 µg/mL (≈ 4.59 µM) | – | – | –
8 | CO[C@H]1/C=C/O[C@@]2(C)Oc3c(C)c(O)c4c(O)c(c(/C=N/N5CCN(C)CC5)c(O)c4c3C2=O)NC(=O)/C(C)=C\C=C\[C@H](C)[C@H](O)[C@@H](C)[C@@H](O)[C@@H](C)[C@H](OC(C)=O)[C@@H]1C [RIFAMPIN] | 0.15 µg/mL (≈ 0.182 µM) | – | – | –
9 | CN[C@@H]1[C@H](O[C@H]2[C@H](O[C@H]3[C@H](O)[C@@H](O)[C@H](N=C(N)N)[C@@H](O)[C@@H]3N=C(N)N)O[C@@H](C)[C@]2(O)C=O)O[C@@H](CO)[C@H](O)[C@H]1O [STREPTOMYCIN] | 0.83 µg/mL (≈ 1.43 µM) | – | – | –
